Assay results as given in ChEMBL document CHEMBL1955811, “Inhibition of colony-stimulating-factor-1 signaling in vivo with the orally bioavailable cFMS kinase inhibitor GW2580” (Proc Natl Acad Sci U S A, 2005).
Active and inactive are the calls of the source. The calls are words filed in the database; no cut-off is given here.

Experiments:
[1] = test system: Mus musculus; test: Inhibition of LPS-stimulated IL-6 production in mouse at 40 mg/kg, po administered 0.5 hr before LPS challenge measured […] after LPS challenge; format: functional
[2] = test system: Osteoclast; test: Inhibition of human osteoclast degradation of bone assessed as bone slice resorbed at 3 uM after 3 days by immunocytochemistry (reference value: 26.6 +/- 4.7 %); format: functional; conditions: 72 h
[3] = test system: Mus musculus; test: Inhibition of thioglycolate-induced macrophage influx into peritoneal cavity in mouse at 80 mg/kg, po BID administered 7 days before and 4 days after thioglycolate challenge; format: functional
Summary of the method: (§1)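 Female C3H/HEN mice (22-26 g) were dosed orally with compound suspended in 0.5% hydroxypropylmethylcellulose/0.1% Tween 80 (0.2 ml per mouse). Thioglycolate (1.5 ml) was injected i.p. on day 0. On day 4, the peritoneum was lavaged with 5 ml cold PBS containing 40 units/ml heparin, and cells were counted by hemocytometer in 0.1% crystal violet. Data are mean ± SEM; Dunnett's test.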

[4] = target: [Pyruvate dehydrogenase (acetyl-transferring)] kinase isozyme 4, mitochondrial (Homo sapiens, UniProt Q16654); test: Inhibition of human His-tagged PDHK4 using biotin-YHGHSMSDPGVSYRRR-amide as substrate after 20 mins by scintillation proximity assay
[Pyruvate dehydrogenase (acetyl-transferring)] kinase isozyme 4, mitochondrial, sequence (Q16654 whole entry, the tested form may be a part): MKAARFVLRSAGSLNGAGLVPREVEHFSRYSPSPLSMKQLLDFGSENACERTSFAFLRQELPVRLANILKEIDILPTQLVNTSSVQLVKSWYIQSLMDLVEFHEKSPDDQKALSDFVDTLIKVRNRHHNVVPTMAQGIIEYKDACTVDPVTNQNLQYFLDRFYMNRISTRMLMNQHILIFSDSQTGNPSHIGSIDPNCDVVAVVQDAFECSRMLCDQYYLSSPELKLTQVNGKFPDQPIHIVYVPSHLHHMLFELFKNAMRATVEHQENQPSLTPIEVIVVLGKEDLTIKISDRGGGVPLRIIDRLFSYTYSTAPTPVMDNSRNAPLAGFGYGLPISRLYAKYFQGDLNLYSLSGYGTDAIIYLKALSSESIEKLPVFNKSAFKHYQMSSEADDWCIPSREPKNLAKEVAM
Summary of the method: (§2)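 Catalytic domains of the human kinases were expressed, isolated and assayed with ATP and the appropriate substrate. Compound was tested as a 10- to 12-point dose-response up to a maximal 20 μM.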

[5] = target: Protein kinase C alpha type (Homo sapiens, UniProt P17252); test: Inhibition of human PKCa catalytic domain after by scintillation counting; summary of the method: as §2
[6] = Protein binding in cell-culture media with mouse plasma at 3 uM; format: ADME, cell-free; conditions: read-out: PB (converted)
Summary of the method: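 Compound at 3 μM was added to triplicate samples and incubated 1 h at 37°C. Samples were centrifuged through a 30,000-MW filter (1,500 × g, 15 min, 4°C). Percent bound was calculated from compound concentrations in the filtrate and retentate.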

[7] = test system: Mus musculus; test: Inhibition of LPS-stimulated TNF production in CSF-1 primed mouse at 40 mg/kg, po administered 4.5 hr before LPS challenge and CSF-1 priming measured […] after LPS challenge; format: functional
[8] = test system: Mus musculus; test: Toxicity in mouse M-NFS-60 cells allografted CD-1 nude mouse assessed as effect on body weight at 20 to 80 mg/kg, po BID starting 1 hr before challenge for 4 days; format: organism-based; set-up: dose 20-80 mg/kg, route oral; conditions: in vivo
Summary of the method: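 Female CD-1 nude mice (22-26 g) received 1 × 10^7 M-NFS-60 cells in PBS i.p. Oral dosing b.i.d. in 0.5% HPMC/0.1% Tween 80 began 1 h before cell injection. Body weight was taken at kill on day 4.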

[9] = test system: Mus musculus; test: Inhibition of LPS-stimulated IL-6 production in CSF-1 primed mouse at 40 mg/kg, po administered 4.5 hr before LPS challenge and CSF-1 priming measured […] after LPS challenge; format: functional
[10] = test system: Osteoclast; test: Inhibition of human osteoclast degradation of bone assessed as bone slice resorbed at 10 uM after 3 days by immunocytochemistry (reference value: 26.6 +/- 4.7 %); format: functional; conditions: 72 h
[11] = test system: Monocyte; test: Inhibition of GMCSF-stimulated growth of freshly isolated human monocytes at 1 uM preincubated for 30 mins before inducer addition measured after 5 days by WST-1 method; format: functional; conditions: read-out: GI
[12] = test system: Mus musculus; test: Inhibition of LPS-stimulated TNF production in mouse at 40 mg/kg, po administered 4.5 hr before LPS challenge measured […] after LPS challenge; format: functional
[13] = test system: Osteoclast; test: Inhibition of human osteoclast degradation of bone assessed as reduction in 23C6(+) cells with more than 3 nuclei per cm2 of bone at 1 uM after 3 days by immunocytochemistry (reference value: 854 +/- 122 cells/cm2 of bone); format: functional
[14] = Cmax in mouse at 80 mg/kg, po; format: ADME, organism-based; set-up: dose 80 mg/kg, route oral; conditions: in vivo
Summary of the method: (§3)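 Female mice given single oral doses (20 or 80 mg/kg) in 0.5% HPMC/0.1% Tween 80. Three mice killed with CO2 per time point; plasma extracted with isopropyl alcohol/acetonitrile, then vortexed, sonicated and centrifuged. Quantified by LC/MS (APCI positive mode, multiple-reaction monitoring) against a standard curve prepared in plasma.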

[15] = test system: Mus musculus; test: Inhibition of LPS-stimulated TNF production in CSF-1 primed mouse at 40 mg/kg, po administered 0.5 hr before LPS challenge post CSF-1 priming measured […] after LPS challenge; format: functional
[16] = test system: Monocyte; test: Effect on LPS-induced TNF production in human monocytes at 0.03906 to 20 uM preincubated for 30 mins before LPS stimulation measured after 20 hrs by ELISA; format: functional, cell-based
[17] = Inhibition of PTH-induced Wistar rat fetal long bone degradation assessed as labeled 45Ca release in to media at 0.1 to 0.3 uM after 48 hrs by liquid scintillation spectrometry; format: functional
Summary of the method: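 Fetal rat long bones preloaded with 45CaCl2 and incubated for 24 h. PTH and compound then added; release of labelled calcium into the medium measured 48 h later.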

[18] = test system: Osteoclast; test: Inhibition of human osteoclast degradation of bone assessed as reduction in 23C6(+) cells with more than 3 nuclei per cm2 of bone at 10 uM after 3 days by immunocytochemistry (reference value: 854 +/- 122 cells/cm2 of bone); format: functional
[19] = test system: NFS-60; test: Antitumor activity in mouse M-NFS-60 cells allografted in CD-1 nude mouse assessed as inhibition of tumor cell growth in peritoneal cavity at 80 mg/kg, po BID starting 1 hr before challenge for 4 days measured after 4 days; format: functional, organism-based; set-up: dose 80 mg/kg
Summary of the method: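 CD-1 nude female mice (22-26 g); 1 × 10^7 M-NFS-60 cells in PBS injected i.p. Oral dosing b.i.d. at 20 and 80 mg/kg as a suspension in 0.5% hydroxypropylmethylcellulose/0.1% Tween 80 (0.2 ml per mouse), starting 1 h before cell injection. Peritoneal cells recovered by cold PBS-heparin lavage on day 4 and counted by hemocytometer after crystal violet dilution. Mean ± SEM; Dunnett's test.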

[20] = test system: PBMC; test: Effect on LPS-induced IL-6 production in human PBMC at 0.03906 to 20 uM preincubated for 30 mins before LPS stimulation measured after 20 hrs by ELISA; format: functional, cell-based
[21] = Cmax in mouse at 20 mg/kg, po; format: ADME, organism-based; set-up: dose 20 mg/kg, route oral; conditions: in vivo; summary of the method: as §3
[22] = test system: Peritoneal macrophage cell; test: Effect on LPS-induced TNF production in mouse intraperitoneal macrophages pretreated with CSF-1 at 0.03906 to 20 uM compound incubated for 30 mins before LPS stimulation measured after 20 hrs by ELISA; format: functional, cell-based
[23] = test system: Mus musculus; test: Inhibition of thioglycolate-induced macrophage influx into peritoneal cavity in mouse at 20 mg/kg, po BID administered 7 days before and 4 days after thioglycolate challenge; format: functional; summary of the method: as §1
[24] = test system: HUVEC; test: Growth inhibition of VEGF-stimulated HUVEC after 3 days by spectrophotometry; format: cell-based; conditions: Homo sapiens, 72 h
Summary of the method: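 Cells cultured so that added serum or growth factor gave linear growth. Compound tested as a 10- to 12-point dose-response with a top concentration of 20 μM.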

[25] = test system: Monocyte; test: Effect on LPS-induced PGE2 production in human monocytes at 0.03906 to 20 uM preincubated for 30 mins before LPS stimulation measured after 20 hrs by ELISA; format: functional, cell-based

In the case of `COc1ccc(COc2ccc(Cc3cnc(N)nc3N)cc2OC)cc1` [GW632580X], the inhibition in vivo at 40 mg/kg [1] is reported as 20%, the bone resorption (%) at 3 µM [2] is reported as 1.5% and the inhibition in vivo at 80 mg/kg [3] is reported as 45%. The IC50 [4] was > 28 µM, the IC50 [5] was > 13 µM and the fraction unbound at 3 µM [6] was 0.07. For the same compound, the inhibition in vivo at 40 mg/kg [7] was 58%, the Activity [8] was “Non-toxic” and the inhibition in vivo at 40 mg/kg [9] was 49%. It also gave a bone resorption (%) at 10 µM [10] of 1.2%, an inhibition of growth at 1 µM [11] of 80% and an inhibition in vivo at 40 mg/kg [12] of 42%. The Activity [13] was 244 /cm2, the Cmax [14] was 400 nM and the inhibition in vivo at 40 mg/kg [15] was 63%. For the same compound, the Activity [16] was “inactive”, the “inhibition (INH)” value [17] was 30% and the Activity [18] was 34 /cm2. For the same compound, the “growth inhibition (GI)” value [19] was “Active”, the Activity [20] was “inactive” and the Cmax [21] was 50 nM. The Activity [22] was “inactive”, the inhibition in vivo at 20 mg/kg [23] was 8% and the IC50 [24] was 12 µM. The Activity [25] was “inactive”.
